Reference: ChEMBL document CHEMBL1142741, “Norpiperidine imidazoazepines as a new class of potent, selective, and nonsedative H1 antihistamines” (J Med Chem, 2005)

How the values were obtained:
[1] = Solubility in 0.1 M HCl at pH 2.7; format: physicochemical
Procedure, shortened: (§1)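 Excess or stated amounts of solute were shaken in closed vials of solvent for 24 h at 20 °C, following Higuchi and Connors. For clear solutions, only pH was recorded and solubility was taken as solute added per solvent volume. Turbid samples were filtered through 0.45 µm, the filtrate pH was recorded, and concentration was measured by UV absorption.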

[2] = Solubility in 0.1 M NaOH at pH 13.0; format: physicochemical; procedure, shortened: as §1
[3] = Solubility in buffer (pH 2) at pH 4.8; format: physicochemical; procedure, shortened: as §1
[4] = Solubility in buffer (pH 4) at pH 5.4; format: physicochemical; procedure, shortened: as §1
[5] = Solubility in buffer (pH 6) at pH 9.2; format: physicochemical; procedure, shortened: as §1
[6] = Solubility in buffer (pH 10) at pH 10.2; format: physicochemical; procedure, shortened: as §1
[7] = Solubility in buffer of (pH 8) at pH 9.0; format: physicochemical; details: buffer (pH 8); procedure, shortened: as §1
[8] = Solubility in simulated gastric fluid at pH 3.1; format: physicochemical; procedure, shortened: as §1
[9] = Solubility in simulated intestinal fluid at pH 10.1; format: physicochemical; procedure, shortened: as §1
[10] = Partition coefficient (logP); format: physicochemical; details: octanol/water
[11] = biological target: Histamine H1 receptor (Homo sapiens, UniProt P35367); assay: Binding affinity for H1 histamine receptor expressed in CHO cells; format: cell-based
[12] = system: Rattus norvegicus; assay: Effective dose for inhibition of skin reactions induced by histamine in rat by 2 hr after the subcutaneous administration; format: functional; details: sc
Procedure, shortened: (§2)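 Male Wistar rats (200-240 g) were passively sensitized with intradermal ovalbumin-specific IgE serum; 50 h later histamine (50 µg), serotonin (0.1 µg) and Ascaris allergens (1/2 in saline) were injected intradermally at dorsal sites. Compound was given sc 2 h before challenge, with two observers' scores summed. Histamine and serotonin: inhibition score <4, blockade <3. PCA and Ascaris: score <3. ED50 by Finney's method, five animals per dose.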

[13] = system: Rattus norvegicus; assay: Effective dose for inhibition of skin reactions induced by serotonin in rat by 2 hr after the subcutaneous administration; format: functional; details: sc; procedure, shortened: as §2
[14] = system: Rattus norvegicus; assay: Effective dose for the inhibition of 48/80-induced lethal anaphylactic reaction was determined in rat by 2 hours after oral administration; format: functional
Procedure, shortened: (§3)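 Compound or solvent was given sc 1 h or po 2 h beforehand at 10 mL/kg, dosed as base equivalents from a 0.04-10 mg/kg geometric series, five rats per dose.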

[15] = system: Rattus norvegicus; assay: Effective dose for blockade of skin reactions induced by passive cutaneous anaphylaxis in rat by 2 hr after the subcutaneous administration; format: functional; details: sc; procedure, shortened: as §2
[16] = system: Rattus norvegicus; assay: Effective dose for blockade of skin reactions induced by histamine in rat by 2 hr after the subcutaneous administration; format: functional; details: sc; procedure, shortened: as §2
[17] = system: Rattus norvegicus; assay: Effective dose for blockade of skin reactions induced by Ascaris allergens in rat by 2 hr after the subcutaneous administration; format: functional; details: sc; procedure, shortened: as §2
[18] = system: Rattus norvegicus; assay: Effective dose for the inhibition of 48/80-induced lethal anaphylactic reaction was determined in rat by 1 hour after subcutaneous administration; format: functional; details: sc; procedure, shortened: as §3
[19] = system: Canis familiaris; assay: Onset action against Ascaris allergens induced cutaneous reactions was determined by oral administration at four times the peak effect dose in dog; format: functional, Canis lupus familiaris
Procedure, shortened: (§4)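 Beagle dogs of both sexes, selected for sensitivity to Ascaris allergens (ACF, 1/100 in saline), injected intradermally at three chest sites. Wheal diameter and skin thickness increase were read 15 min after injection, before and 1, 4, 20 and 72 h after oral dosing. Onset and duration were estimated graphically at four times the peak-effect dose.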

[20] = system: Canis familiaris; assay: Duration of action against Ascaris allergens induced cutaneous reactions was determined by oral administration at four times the peak effect dose in dog; format: functional, Canis lupus familiaris; procedure, shortened: as §4
[21] = pKa1 value was determined; format: physicochemical; details: read-out: pKa1
[22] = pKa2 value was determined; format: physicochemical
Procedure, shortened: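 logP was measured in octanol/pH 12 buffer; pKa was measured by the Sirius PCA 101 method.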

[23] = system: Cavia porcellus; assay: Effective dose for blockade of skin reactions induced by histamine in guinea pig by 2 hr after the oral administration
[24] = system: Cavia porcellus; assay: Effective dose for inhibition of skin reactions induced by histamine in guinea pig by 2 hr after the oral administration
[25] = system: Cavia porcellus; assay: Effective dose for inhibition of skin reactions induced by substance P in guinea pig by 2 hr after the oral administration
[26] = system: Canis familiaris; assay: Peak effective dose for inhibition of skin reactions induced by Ascaris allergens in dog by 4 hr after the oral administration; details: Canis lupus familiaris
[27] = system: Cavia porcellus; assay: Effective dose for inhibition of skin reactions induced by Ascaris allergens in guinea pig by 2 hr after the oral administration
[28] = system: Rattus norvegicus; assay: Effective dose for the inhibition of 48/80-induced lethal anaphylactic reaction was determined in rat by 2 hour after oral administration; format: functional; procedure, shortened: as §3
[29] = Solubility in water mg/mL; format: physicochemical; procedure, shortened: as §1
[30] = Solubility in water at pH 2.0; format: physicochemical; procedure, shortened: as §1
[31] = Solubility in 0.1 M HCl at pH 1.0; format: physicochemical; procedure, shortened: as §1
[32] = Solubility in 0.1 M NaOH at pH 12.6; format: physicochemical; procedure, shortened: as §1
[33] = Solubility in buffer (pH 2) at pH 1.1; format: physicochemical; details: in the assay text read “pH 1.8” for “pH 1.1”; procedure, shortened: as §1
[34] = Solubility in buffer (pH 4) at pH 2.9; format: physicochemical; procedure, shortened: as §1
[35] = Solubility in buffer (pH 6) at pH 4.2; format: physicochemical; procedure, shortened: as §1
[36] = Solubility in buffer (pH 8) at pH 3.8; format: physicochemical; procedure, shortened: as §1
[37] = Solubility in buffer (pH 10) at pH 4.3; format: physicochemical; procedure, shortened: as §1
[38] = Solubility in simulated gastric fluid at pH 1.1; format: physicochemical; procedure, shortened: as §1
[39] = Solubility in simulated intestinal fluid at pH 2.3; format: physicochemical; procedure, shortened: as §1

Chain of Histamine H1 receptor (P35367 whole entry): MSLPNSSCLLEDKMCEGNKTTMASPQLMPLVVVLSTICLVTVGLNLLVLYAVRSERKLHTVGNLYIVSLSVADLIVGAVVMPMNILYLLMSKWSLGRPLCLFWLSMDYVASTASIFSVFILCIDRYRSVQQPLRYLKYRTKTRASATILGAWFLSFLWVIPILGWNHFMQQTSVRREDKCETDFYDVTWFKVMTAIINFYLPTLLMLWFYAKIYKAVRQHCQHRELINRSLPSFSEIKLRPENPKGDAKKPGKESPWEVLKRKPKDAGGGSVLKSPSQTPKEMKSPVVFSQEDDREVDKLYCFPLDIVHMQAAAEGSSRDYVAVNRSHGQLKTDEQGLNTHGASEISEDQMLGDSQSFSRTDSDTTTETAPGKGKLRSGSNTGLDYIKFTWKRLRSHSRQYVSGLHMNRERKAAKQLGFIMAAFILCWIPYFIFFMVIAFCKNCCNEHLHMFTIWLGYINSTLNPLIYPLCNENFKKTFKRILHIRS

Cl.NC(=O)c1cnc2n1CCc1ccccc1C21CCNCC1
solubility [1]: > 20 mg/mL
solubility [2]: 0.93 mg/mL
solubility [3]: > 20 mg/mL
solubility [4]: > 20 mg/mL
solubility [5]: 8.04 mg/mL
solubility [6]: 1.65 mg/mL
solubility [7]: 12.2 mg/mL
solubility [8]: > 20 mg/mL
solubility [9]: 1.69 mg/mL

Cn1ccc2c1CCn1ccnc1C2=C1CCNCC1
logP [10]: 1.25
Ki [11]: 22 nM
ED50 [12]: 0.08 mg/kg
ED50 [13]: > 0.16 mg/kg
ED50 [14]: 0.76 mg/kg
ED50 [15]: 0.08 mg/kg
ED50 [16]: 0.13 mg/kg
ED50 [17]: 0.13 mg/kg
ED50 [18]: 0.028 mg/kg
Time [19]: <1 h
Time [20]: 35 h
pKa [21]: 9.85
Pka2 [22]: 6.52
ED50 [23]: 0.96 mg/kg
ED50 [24]: 0.24 mg/kg
ED50 [25]: 1.7 mg/kg
ED50 [26]: 0.038 mg/kg
ED50 [27]: 8.7 mg/kg

Cn1ccc2c1C(=O)Cn1ccnc1C2=C1CCNCC1
Ki [11]: 12 nM
ED50 [12]: 0.55 mg/kg
ED50 [13]: > 10 mg/kg
ED50 [28]: 0.34 mg/kg
ED50 [15]: 0.42 mg/kg
ED50 [16]: 0.95 mg/kg
ED50 [17]: 2.9 mg/kg
ED50 [18]: 0.037 mg/kg
Time [19]: <1 h
Time [20]: 13 h
ED50 [23]: 0.08 mg/kg
ED50 [24]: 0.02 mg/kg
ED50 [25]: > 2.5 mg/kg
ED50 [26]: 0.018 mg/kg
ED50 [27]: 0.42 mg/kg

Cl.Cl.O=C(O)COCCN1CCN([C@H](c2ccccc2)c2ccc(Cl)cc2)CC1 [LEVOCETIRIZINE DIHYDROCHLORIDE]
ED50 [12]: 0.68 mg/kg
ED50 [13]: > 10 mg/kg
ED50 [28]: 1.2 mg/kg
ED50 [15]: 2.7 mg/kg
ED50 [16]: 0.68 mg/kg
ED50 [17]: 3.6 mg/kg
Time [19]: <1 h
Time [20]: 30 h
ED50 [23]: 0.14 mg/kg
ED50 [24]: 0.046 mg/kg
ED50 [25]: > 2.5 mg/kg
ED50 [26]: 0.14 mg/kg
ED50 [27]: > 2.5 mg/kg

CCOC(=O)N1CCC(=C2c3ccc(Cl)cc3CCc3cccnc32)CC1 [LORATADINE]
ED50 [12]: 0.89 mg/kg
ED50 [13]: 6.2 mg/kg
ED50 [28]: 0.22 mg/kg
ED50 [15]: 1.6 mg/kg
ED50 [16]: 1.8 mg/kg
ED50 [17]: 2.7 mg/kg
ED50 [18]: 0.29 mg/kg
Time [19]: <1 h
Time [20]: 33 h
ED50 [23]: 0.32 mg/kg
ED50 [24]: 0.08 mg/kg
ED50 [25]: 2.2 mg/kg
ED50 [26]: 0.2 mg/kg
ED50 [27]: 0.42 mg/kg

Cl.Cl.NC(=O)c1cnc2n1CCc1ccccc1C21CCNCC1 [VAPITADINE DIHYDROCHLORIDE]
logP [10]: 1.18
Ki [11]: 19 nM
ED50 [12]: 0.51 mg/kg
ED50 [13]: > 10 mg/kg
ED50 [28]: 1.2 mg/kg
ED50 [15]: 2.3 mg/kg
ED50 [16]: 1.4 mg/kg
ED50 [17]: 2.7 mg/kg
ED50 [18]: 0.056 mg/kg
Time [19]: <1 h
Time [20]: 21 h
solubility [29]: > 20 mg/mL
solubility [30]: > 20 mg/mL
solubility [31]: > 20 mg/mL
solubility [32]: 3.09 mg/mL
solubility [33]: > 20 mg/mL
solubility [34]: > 20 mg/mL
solubility [35]: > 20 mg/mL
solubility [36]: > 20 mg/mL
solubility [37]: > 20 mg/mL
solubility [38]: > 20 mg/mL
pKa [21]: 9.88
solubility [39]: > 20 mg/mL
pKa ([22]; read-out: pKa2): 3
ED50 [23]: 0.14 mg/kg
ED50 [24]: 0.1 mg/kg
ED50 [25]: 1.6 mg/kg
ED50 [26]: 0.024 mg/kg
ED50 [27]: 1.2 mg/kg
